Legend:
GLUT1 = biological target: T1, GLUT1 (Homo sapiens, UniProt P11166); type: cell-based
T1 sequence (P11166 1-492): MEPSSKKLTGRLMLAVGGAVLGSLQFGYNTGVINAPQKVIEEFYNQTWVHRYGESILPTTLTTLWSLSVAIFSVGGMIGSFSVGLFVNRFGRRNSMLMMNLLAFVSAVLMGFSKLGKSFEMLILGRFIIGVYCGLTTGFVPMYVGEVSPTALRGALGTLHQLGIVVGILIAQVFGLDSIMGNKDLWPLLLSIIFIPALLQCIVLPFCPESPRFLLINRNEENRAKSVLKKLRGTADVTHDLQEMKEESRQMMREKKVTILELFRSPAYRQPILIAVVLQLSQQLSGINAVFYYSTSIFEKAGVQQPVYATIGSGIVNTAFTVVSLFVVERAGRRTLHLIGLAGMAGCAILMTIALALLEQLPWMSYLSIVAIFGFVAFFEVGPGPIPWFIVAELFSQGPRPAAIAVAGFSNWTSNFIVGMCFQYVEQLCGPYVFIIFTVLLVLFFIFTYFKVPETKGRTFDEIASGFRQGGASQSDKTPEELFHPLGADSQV
Summary of the method: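 VW4000fgy1 hxt0 yeast carrying human GLUT1 were grown at 30 °C: first in SC-uracil/2% maltose for 2–3 days, then 1–2 days in SC-uracil/2% glucose from OD600 ~0.5. Cells were resuspended in PBS pH 7.4 at OD600 ~10 and given 5 mM C14-glucose for 10 min. Uptake was quenched with ice-cold buffer pH 5.5, filtered, and counted. Controls: 1% DMSO and 200 μM phloretin.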

GLUT4 = biological target: T2, GLUT4 (Homo sapiens, UniProt P14672); type: cell-based
T2 sequence (P14672 1-509): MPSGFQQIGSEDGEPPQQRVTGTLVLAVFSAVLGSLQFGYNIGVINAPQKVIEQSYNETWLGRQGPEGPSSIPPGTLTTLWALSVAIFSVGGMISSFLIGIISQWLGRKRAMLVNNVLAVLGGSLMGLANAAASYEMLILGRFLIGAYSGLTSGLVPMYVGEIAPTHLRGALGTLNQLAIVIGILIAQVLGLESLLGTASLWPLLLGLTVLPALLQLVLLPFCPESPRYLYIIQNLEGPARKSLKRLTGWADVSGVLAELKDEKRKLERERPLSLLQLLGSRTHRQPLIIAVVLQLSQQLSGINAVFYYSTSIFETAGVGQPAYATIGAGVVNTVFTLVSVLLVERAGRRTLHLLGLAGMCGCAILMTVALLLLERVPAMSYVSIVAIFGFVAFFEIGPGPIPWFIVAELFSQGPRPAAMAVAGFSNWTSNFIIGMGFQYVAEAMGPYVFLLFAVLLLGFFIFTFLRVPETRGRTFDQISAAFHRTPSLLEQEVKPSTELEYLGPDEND
Summary of the method: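 VW4000fgy1erg4 hxt0 yeast expressing human GLUT4 were cultured at 30 °C, first in SC-uracil/1% maltose and then in SC-uracil/0.2% glucose from OD600 ~0.5. Cells in PBS pH 7.4 (OD600 ~10) were fed 5 mM C14-glucose for 10 min. The reaction was quenched in ice-cold buffer pH 5.5, then filtered and scintillation-counted. Vehicle control was 1% DMSO; 200 μM phloretin served as positive control.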

GLUT5 = type: cell-based, human
Summary of the method: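 Uses hexose-transporter-null VW4000 yeast expressing human GLUT5, cultured at 30 °C and 180 rpm. Cells were grown one day in YEP/2% maltose with G418, then 1–2 days in YEP/2% fructose starting from OD600 ~0.5. Washed cells in PBS pH 7.4 (OD600 ~10) took up 10 mM C14-fructose for 10 min. Uptake was stopped with ice-cold KPi/LiCl quench buffer pH 5.5, then filtered and scintillation-counted. Controls were 1% DMSO and 100 μM MSNBA. Screening was at 100 μM; three independent measurements.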

K562 cells = assay: MTT cytotoxicity assay in K562 cells; type: cell-based; details: read-out: K562- IC50; MTT, 48 h, Mean±SD, n=3
Summary of the method: (§1)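 Cells were grown in suspension in RPMI 1640 with 10% FBS and penicillin/streptomycin/amphotericin B at 37 °C under 5% CO2. They were seeded at ~5×10^3 cells/well, kept overnight, then exposed to test compounds diluted in DMSO for 48 h. Cells were pelleted (300 g, 4 °C, 5 min) and washed twice in phosphate buffer. MTT (5 mg/ml stock) was added for 4 h at 37 °C, formazan dissolved in DMSO, and A570 read. Triplicate; IC50 given as mean±SD.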

CEM cells [1] = assay: MTT cytotoxicity assay in CEM cells; type: cell-based; details: read-out: CEM- IC50, 48 h, Mean±SD, n=3
Summary of the method: as §1

white blood cells (WBCs) = assay: MTT assay on non-transformed white blood cells; type: cell-based, human; details: 48 h treatment with 100 μM
Summary of the method: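 WBCs from a healthy adult volunteer were isolated by HiSep centrifugation at 400 xg for 30 min, followed by repeated RBC lysis and PBS washes. Cells were held at 37 °C under 5% CO2 overnight in 96-well plates. Test compound was applied at 2.5–100 μM for 48 h. After two PBS washes, MTT was added for 4 h at 37 °C; formazan was dissolved in DMSO and absorbance read at 570 nm.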

CEM cells [2] = assay: Apoptosis induction by flow cytometry; type: cell-based; details: IC50 concentration, 24 h
Summary of the method: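 CEM cells seeded in 24-well plates and held overnight at 37 °C under CO2. Medium was then replaced, and cells were exposed to the test compound for 24 h; untreated cells served as the negative control. Cells were washed in PBS, pelleted at 500 xg and 4 °C, resuspended in ice-cold binding buffer, and stained with annexin V-FITC plus PI for 15 min on ice in the dark. Analysed by flow cytometry, in triplicate.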

CEM cells [3] = assay: Cell cycle analysis by flow cytometry; type: cell-based; details: IC50 concentration, 24 h
Summary of the method: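 Cells were seeded in 24-well plates overnight, then given fresh medium and exposed to the test compound for 24 h beside an untreated control. After a PBS wash, cells were fixed in ice-cold 70% ethanol on ice for 2 h, then washed again. They were stained with PI for 15 min at 37 °C and analysed by flow cytometry within 30 min, in triplicate.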

[4] = primary screen, 100 μM compound

decrease of relative transport activity of GLUT1 (GLUT1; [4]): > 50%
IC50 (GLUT1; read-out: GLUT1 IC50, hxt0 yeast cells expressing GLUT1, 5 mM C14-glucose, 10 minutes): 5.4 ± 1.3 µM
decrease of relative transport activity of GLUT4 (GLUT4; [4]): > 50%
IC50 (GLUT4; read-out: GLUT4 IC50, hxt0 yeast cells expressing GLUT4, 5 mM C14-glucose, 10 minutes): 9.5 ± 2.8 µM
IC50 (GLUT5; read-out: GLUT5 IC50, hxt0 yeast cells expressing GLUT5, 10 mM C14-fructose, 10 minutes): 34.5 ± 2.4 µM
Structure (SMILES): O=C(CN1C(=O)SC(=Cc2ccc(Cl)cc2)C1=O)Nc1ccc(Cl)cc1C(F)(F)F [Compound G5, 2-[5-(4-Chlorobenzylidene)-2,4-dioxothiazolidin-3-yl]-N-(4-chloro-2-trifluromethylphenyl) acetamide]
decrease of relative transport activity of GLUT5 (GLUT5; [4]): > 50%
IC50 (K562 cells): 34.9 ± 1.07 µM
IC50 (CEM cells [1]): 13.5 ± 3.88 µM
viable WBC cells (white blood cells (WBCs)): More than 66%
percentage of cells in early apoptotic phase (CEM cells [2]): 1.30%
percentage of cells in late apoptotic phase (CEM cells [2]): 59.22%
percentage of live cells (CEM cells [2]): 25.58%
percentage of necrotic cell population (CEM cells [2]): 13.90%
percentage of cells arrested in G0-G1 phase (CEM cells [3]): 52.0%
percentage of cells arrested in the G2-M phase (CEM cells [3]): 22.1%
